Experimental data as given in ChEMBL document CHEMBL2057168, “(1aR,5aR)1a,3,5,5a-Tetrahydro-1H-2,3-diaza-cyclopropa[a]pentalene-4-carboxylic acid (MK-1903): a potent GPR109a agonist that lowers free fatty acids in humans” (J Med Chem, 2012).
The source made the active and inactive calls. The rule behind the calls is not given here.

Legend:
Cytochrome P450 2C9 = Cytochrome P450 2C9 (Homo sapiens, UniProt P11712); experiment: Activity at CYP2C9; assay type: ADME
Cytochrome P450 3A4 = Cytochrome P450 3A4 (Homo sapiens, UniProt P08684); experiment: Activity at CYP3A4; assay type: ADME
Rattus norvegicus = experiment: Antidyslipedic activity in fasted Sprague-Dawley rat assessed as decrease in free fatty acid level at 0.1 to 30 mg/kg, po by NEFA C-free fatty acid assay; assay type: functional; design: scale not given: the % may be the effect or the level left; conditions: dose mg/kg 0.1-30
In short: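 Male Sprague-Dawley rats fasted, compound by oral gavage, serial plasma sampling after dosing for free fatty acids over a time course; vehicle-dosed control group.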

Mus musculus = experiment: Dose normalized AUC in po dosed mouse; assay type: ADME, organism-based; conditions: in vivo
[1] = Terminal half life in Sprague-Dawley rat at 2 mg/kg, iv; assay type: ADME, organism-based; design: dose 2 mg/kg, route intravenous; conditions: in vivo, read-out: beta t1/2 (converted)
In short: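 Male Sprague-Dawley rats were dosed at 10 mg/kg po or 2 mg/kg iv in 80% PEG400/20% phosphate-buffered saline, fasted overnight before the oral dose. Jugular blood was sampled serially from 0.25 to 21 h over 24 h, and heparinized plasma was prepared. Drug was assayed by HPLC/MS/MS (quantitation range 1–2000 ng/mL).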

[2] = Volume of distribution in dog; assay type: ADME, organism-based, Canis lupus familiaris; conditions: in vivo
[3] = Oral bioavailability in dog; assay type: ADME, organism-based, Canis lupus familiaris; conditions: in vivo
[4] = Plasma clearance in rhesus monkey; assay type: ADME, organism-based, Macaca mulatta
[5] = Terminal half life in rhesus monkey; assay type: ADME, organism-based, Macaca mulatta; conditions: in vivo, read-out: beta t1/2 (converted)
Homo sapiens [6] = experiment: Toxicity in po dosed human assessed as occurrence of flushing administered as single dose; assay type: organism-based; conditions: in vivo
In short: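 Healthy human volunteers received single oral doses. Flushing was recorded as a subject-reported adverse event and scored with a flushing symptoms questionnaire. It was compared qualitatively against a 1 g Niaspan dose.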

Homo sapiens [7] = experiment: Antidyslipedic activity in human assessed as decrease in free fatty acid level at 50 to 200 mg, po administered as a single dose measured after 8 hrs relative to placebo control; assay type: functional, organism-based
[8] = AUC (0 to 12 hrs) in human at 100 mg, po BID administered on day 1 followed by 2-day wash out period after which dosing continued up to day 11 measured on day 1; assay type: ADME, organism-based; design: dose 100 mg, time < 12 hr, route oral; conditions: plasma
In short: (§1)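 Double-blind, placebo-controlled, randomized dose-escalation study in healthy male volunteers, six cohorts of eight (six active, two placebo). Oral dose on day 1, two-day washout, then dosing days 4–11; the 200 mg qd cohort was titrated over days 1–4. Venous blood taken predose and at 0.5–12 h on days 1, 4 and 11; plasma drug measured. τ 12 h (bid), 24 h (qd), 8 h (tid), 6 h (qid).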

[9] = AUC (0 to 12 hrs) in human at 150 mg, po BID administered on day 1 followed by 2-day wash out period after which dosing continued up to day 11 measured on day 1; assay type: ADME, organism-based; design: dose 150 mg, time < 12 hr, route oral; conditions: plasma; in short: as §1
[10] = Tmax in human at 150 mg, po TID administered on day 1 followed by 2-days wash out period after which dosing continued up to day 11 measured on day 11; assay type: ADME, organism-based; conditions: in vivo
In short: (§2)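 Double-blind, placebo-controlled, randomized multiple oral dose study in healthy male volunteers (cohorts of eight; six active, two placebo). Dose given on day 1, then a two-day washout, then dosing days 4–11; for the QD arm, subjects were titrated over days 1–4. Venous plasma sampled predose and 0.5, 1, 1.5, 2, 4, 6, 8, 10, 12 h postdose on days 1, 4 and 11. Tmax reported as median (min–max).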

[11] = Tmax in human at 175 mg, po QID administered on day 1 followed by 2-days wash out period after which dosing continued up to day 11 measured on day 11; assay type: ADME, organism-based; conditions: in vivo; in short: as §2
[12] = Apparent half life in human at 100 mg, po BID administered on day 1 followed by 2-day wash out period after which dosing continued up to day 11 measured on day 11; assay type: ADME, organism-based; conditions: in vivo, read-out: t1/2(app) (converted); in short: as §1
[13] = Apparent half life in human at 150 mg, po BID administered on day 1 followed by 2-day wash out period after which dosing continued up to day 11 measured on day 11; assay type: ADME, organism-based; conditions: in vivo, read-out: t1/2(app) (converted); in short: as §1
Homo sapiens [14] = experiment: Antidyslipidemic activity in human assessed as decrease in free fatty acid level 50 to 150 mg, po BID administered on day 1 followed by 2-days wash out period after which dosing continued up to day 11 measured on day 4 and 11; assay type: functional, organism-based
In short: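 Healthy male volunteers in a randomized, double-blind, placebo-controlled multiple-dose study, six active and two placebo subjects per cohort. Oral dosing on day 1, two-day washout, then days 4–11, with titration over days 1–4 for the qd arm.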

Homo sapiens [15] = experiment: Antidyslipidemic activity in dyslipidemia patient assessed as decrease in free fatty acid level at 150 mg administered TID during four week study; assay type: functional, organism-based
[16] = Cmax in human at 50 mg, po BID administered on day 1 followed by 2-day wash out period after which dosing continued up to day 11 measured on day 4; assay type: ADME, organism-based; design: dose 50 mg, route oral; conditions: in vivo
In short: (§3)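 Healthy male volunteers took part in a double-blind, randomized, placebo-controlled dose-escalation study, with cohorts of 8 (6 on drug, 2 on placebo). Each subject got an oral dose on day 1, then a 2-day washout, then dosing on days 4–11. The 200 mg qd group was titrated over days 1–4. Venous plasma was sampled predose and 0.5–12 h postdose on days 1, 4 and 11, and predose on days 5–10 for troughs.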

[17] = Cmax in human at 175 mg, po QID administered on day 1 followed by 2-days wash out period after which dosing continued up to day 11 measured on day 4; assay type: ADME, organism-based; design: dose 175 mg, route oral; conditions: in vivo; in short: as §3
Homo sapiens [18] = experiment: Cmin in human at 50 mg, po BID administered on day 1 followed by 2-day wash out period after which dosing continued up to day 11 measured on day 1 at 12 hrs; assay type: ADME, organism-based; conditions: in vivo, BLD = below limit of detection; in short: as §3
[19] = Cmin in human at 50 mg, po BID administered on day 1 followed by 2-day wash out period after which dosing continued up to day 11 measured on day 4 at 12 hrs; assay type: ADME, organism-based; conditions: in vivo, read-out: Cmin; in short: as §3
[20] = Cmin in human at 100 mg, po BID administered on day 1 followed by 2-day wash out period after which dosing continued up to day 11 measured on day 1 at 12 hrs; assay type: ADME, organism-based; conditions: in vivo, read-out: Cmin; in short: as §3
[21] = Cmin in human at 100 mg, po BID administered on day 1 followed by 2-day wash out period after which dosing continued up to day 11 measured on day 4 at 12 hrs; assay type: ADME, organism-based; conditions: in vivo, read-out: Cmin; in short: as §3
[22] = Cmin in human at 150 mg, po BID administered on day 1 followed by 2-day wash out period after which dosing continued up to day 11 measured on day 1 at 12 hrs; assay type: ADME, organism-based; conditions: in vivo, read-out: Cmin; in short: as §3
[23] = Cmin in human at 150 mg, po BID administered on day 1 followed by 2-day wash out period after which dosing continued up to day 11 measured on day 4 at 12 hrs; assay type: ADME, organism-based; conditions: in vivo, read-out: Cmin; in short: as §3
[24] = Cmin in human at 150 mg, po TID administered on day 1 followed by 2-days wash out period after which dosing continued up to day 11 measured on day 4 at 8 hrs; assay type: ADME, organism-based; conditions: in vivo, read-out: Cmin; in short: as §3
[25] = Tmax in human at 100 mg, po BID administered on day 1 followed by 2-day wash out period after which dosing continued up to day 11 measured on day 4; assay type: ADME, organism-based; conditions: in vivo; in short: as §2
[26] = Tmax in human at 100 mg, po BID administered on day 1 followed by 2-day wash out period after which dosing continued up to day 11 measured on day 11; assay type: ADME, organism-based; conditions: in vivo; in short: as §2

Sequence of Cytochrome P450 3A4 (P08684 whole entry): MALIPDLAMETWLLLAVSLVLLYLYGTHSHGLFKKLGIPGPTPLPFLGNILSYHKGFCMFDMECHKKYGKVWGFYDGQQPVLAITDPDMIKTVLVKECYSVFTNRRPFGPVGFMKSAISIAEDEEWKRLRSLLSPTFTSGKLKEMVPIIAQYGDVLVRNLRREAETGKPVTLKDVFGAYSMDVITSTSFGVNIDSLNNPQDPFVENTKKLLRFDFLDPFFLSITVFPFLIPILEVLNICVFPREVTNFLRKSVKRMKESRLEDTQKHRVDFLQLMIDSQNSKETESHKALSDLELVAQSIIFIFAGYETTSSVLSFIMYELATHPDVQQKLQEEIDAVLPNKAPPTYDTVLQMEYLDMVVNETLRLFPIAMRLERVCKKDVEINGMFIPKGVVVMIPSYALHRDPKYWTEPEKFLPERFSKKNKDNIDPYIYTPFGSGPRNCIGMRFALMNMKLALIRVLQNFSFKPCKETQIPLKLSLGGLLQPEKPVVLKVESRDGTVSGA
Sequence of Cytochrome P450 2C9 (P11712 whole entry): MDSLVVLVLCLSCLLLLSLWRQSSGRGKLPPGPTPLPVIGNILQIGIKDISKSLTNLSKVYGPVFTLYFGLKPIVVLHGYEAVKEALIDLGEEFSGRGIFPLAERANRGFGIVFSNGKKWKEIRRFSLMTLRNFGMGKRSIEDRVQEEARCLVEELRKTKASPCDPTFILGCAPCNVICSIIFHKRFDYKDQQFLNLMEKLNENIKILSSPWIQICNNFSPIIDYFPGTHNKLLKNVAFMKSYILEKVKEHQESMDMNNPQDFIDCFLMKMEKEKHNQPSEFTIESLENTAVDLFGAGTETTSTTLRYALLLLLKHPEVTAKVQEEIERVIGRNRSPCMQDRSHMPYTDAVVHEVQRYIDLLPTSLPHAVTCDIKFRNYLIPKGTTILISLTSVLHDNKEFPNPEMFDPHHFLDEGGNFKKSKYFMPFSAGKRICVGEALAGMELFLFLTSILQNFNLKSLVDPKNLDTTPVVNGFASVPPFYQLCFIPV

In the case of O=C(O)c1n[nH]c2c1C[C@H]1C[C@@H]21, the Activity (Cytochrome P450 2C9) is reported as “Not Active”, the Activity (Cytochrome P450 3A4) is reported as “Not Active” and the Activity (Rattus norvegicus) is reported as 90%. For the same molecule, the AUC/dose (Mus musculus) was 4.1 µM·kg·h/mg, the half-life [1] was 2.4 h and the Vd [2] was 0.41 L/kg. It also gave a bioavailability [3] of 100%, a clearance [4] of 5.1 mL/min/kg and a half-life [5] of 1.1 h. For the same molecule, the MTD (Homo sapiens [6]) was 200 mg, the Activity (Homo sapiens [7]) was “inactive” and the AUC at 12 h [8] was 0.0728 µM·h. For the same molecule, the AUC at 12 h [9] was 0.0977 µM·h, the Tmax [10] was 1 h and the Tmax [11] was 0.75 h. For the same molecule, the half-life [12] was 2.2 h, the half-life [13] was 8.9 h and the Activity (Homo sapiens [14]) was “Active”. The Activity (Homo sapiens [15]) was “Active”, the Cmax [16] was 12.3 nM and the Cmax [17] was 49.9 nM. For the same molecule, the Cmin (Homo sapiens [18]) was “BLD”, the concentration at 12 h [19] was 0.023 nM and the concentration at 12 h [20] was 0.124 nM. The concentration at 12 h [21] was 0.083 nM, the concentration at 12 h [22] was 0.316 nM and the concentration at 12 h [23] was 0.241 nM. The concentration at 8 h [24] was 0.583 nM, the Tmax [25] was 1 h and the Tmax [26] was 0.5 h.
